Measured values reported in ChEMBL document CHEMBL4257520, “Design, synthesis and bioactivity investigation of tetrandrine derivatives as potential anti-cancer agents” (Medchemcomm, 2018).

Columns and labels:
HEL = test: Antiproliferative activity against HEL cells after 48 hrs by MTT assay; format: functional, cell-based; conditions: Homo sapiens
Summary of the method: (§1)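 MTT assay on human cancer lines held at 37 °C, 95% humidity, 5% CO2. Cells were exposed to compounds at 20.0–0.5 μM for 48 h, then washed twice with PBS. MTT (5 mg mL–1 in PBS) was added for 4 h at 37 °C, the formazan was dissolved in DMSO, and A490 was read. IC50 comes from replicate wells over three independent experiments.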

K562 = test: Antiproliferative activity against human K562 cells after 48 hrs by MTT assay; format: functional, cell-based; conditions: K562, 48 h; summary of the method: as §1
PC-3 = test: Antiproliferative activity against human PC3 cells after 48 hrs by MTT assay; format: functional, cell-based; conditions: PC-3, 48 h; summary of the method: as §1
[1] = Antiproliferative activity against human WM9 cells after 48 hrs by MTT assay; format: functional, cell-based; conditions: WM9, 48 h; summary of the method: as §1
MDA-MB-231 = test: Antiproliferative activity against human MDA-MB-231 cells after 48 hrs by MTT assay; format: functional, cell-based; conditions: MDA-MB-231, 48 h; summary of the method: as §1
L02 = test: Cytotoxicity against human HL7702 cells after 48 hrs by MTT assay; format: cell-based; conditions: L02, 48 h
Summary of the method: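 Normal human liver HL7702 cells were assessed by MTT assay, with formazan absorbance as the read-out, to give an IC50 for cytotoxicity.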

Row | IC50 (K562) [µM] | IC50 (PC-3) [µM] | IC50 (MDA-MB-231) [µM] | SMILES | IC50 (HEL) [µM] | IC50 [1] [µM] | IC50 (L02) [µM]
1 | 4.03 | 4.44 | 7.12 | COc1cc(NS(=O)(=O)c2ccc([N+](=O)[O-])cc2)c2cc1Oc1ccc(cc1)C[C@H]1c3cc(c(OC)cc3CCN1C)Oc1c(OC)c(OC)cc3c1[C@H](C2)N(C)CC3 | 3.68 | 4.24 | 14.1
2 | 6.76 | 5.46 | 5.43 | COc1cc(NS(=O)(=O)c2c(C(C)C)cc(C(C)C)cc2C(C)C)c2cc1Oc1ccc(cc1)C[C@H]1c3cc(c(OC)cc3CCN1C)Oc1c(OC)c(OC)cc3c1[C@H](C2)N(C)CC3 | 5.31 | 2.13 | 32.1
3 | 1.46 | 3.47 | 3.81 | COc1cc(NS(=O)(=O)c2cccc(Br)c2)c2cc1Oc1ccc(cc1)C[C@H]1c3cc(c(OC)cc3CCN1C)Oc1c(OC)c(OC)cc3c1[C@H](C2)N(C)CC3 | 2.9 | 1.68 | 8.73
4 | 5.05 | 7.3 | 2.51 | COc1cc(NS(=O)(=O)c2ccccc2[N+](=O)[O-])c2cc1Oc1ccc(cc1)C[C@H]1c3cc(c(OC)cc3CCN1C)Oc1c(OC)c(OC)cc3c1[C@H](C2)N(C)CC3 | 5.72 | 3.26 | 16.2
5 | 4.14 | 6.64 | 5.12 | CCCS(=O)(=O)Nc1cc(OC)c2cc1C[C@H]1c3c(cc(OC)c(OC)c3Oc3cc4c(cc3OC)CCN(C)[C@H]4Cc3ccc(cc3)O2)CCN1C | 6 | 4.03 | 12.5
6 | 3 | 2.67 | 3.55 | COc1cc(N)c2cc1Oc1ccc(cc1)C[C@H]1c3cc(c(OC)cc3CCN1C)Oc1c(OC)c(OC)cc3c1[C@H](C2)N(C)CC3 | 6.66 | 6.36 | –
7 | 3.57 | 3.37 | 5.67 | COc1cc(NS(C)(=O)=O)c2cc1Oc1ccc(cc1)C[C@H]1c3cc(c(OC)cc3CCN1C)Oc1c(OC)c(OC)cc3c1[C@H](C2)N(C)CC3 | 2.6 | 2.58 | 14.7
8 | 5.84 | 5.89 | 7.89 | COc1cc(NS(=O)(=O)c2ccccc2F)c2cc1Oc1ccc(cc1)C[C@H]1c3cc(c(OC)cc3CCN1C)Oc1c(OC)c(OC)cc3c1[C@H](C2)N(C)CC3 | 3.04 | 4.19 | 16.3
9 | 7.12 | 5.57 | 6.69 | COc1cc(NS(=O)(=O)C(F)(F)F)c2cc1Oc1ccc(cc1)C[C@H]1c3cc(c(OC)cc3CCN1C)Oc1c(OC)c(OC)cc3c1[C@H](C2)N(C)CC3 | 5.83 | 5.8 | 18.6
10 | 3.28 | 3.24 | 7.79 | COc1cc(NS(=O)(=O)c2ccc(F)cc2)c2cc1Oc1ccc(cc1)C[C@H]1c3cc(c(OC)cc3CCN1C)Oc1c(OC)c(OC)cc3c1[C@H](C2)N(C)CC3 | 1.57 | 4.33 | 12.1
11 | 3.47 | 4.75 | 6.61 | COc1cc(NS(=O)(=O)c2ccc(NC(C)=O)cc2)c2cc1Oc1ccc(cc1)C[C@H]1c3cc(c(OC)cc3CCN1C)Oc1c(OC)c(OC)cc3c1[C@H](C2)N(C)CC3 | 10.8 | 3.31 | 17.5
12 | 1.78 | 1.94 | 6.37 | COc1cc(NS(=O)(=O)c2cccc([N+](=O)[O-])c2)c2cc1Oc1ccc(cc1)C[C@H]1c3cc(c(OC)cc3CCN1C)Oc1c(OC)c(OC)cc3c1[C@H](C2)N(C)CC3 | 2.17 | 3.36 | 10.1
13 | 3.72 | 3.98 | 5.6 | COc1cc(NS(=O)(=O)c2ccc(Br)cc2)c2cc1Oc1ccc(cc1)C[C@H]1c3cc(c(OC)cc3CCN1C)Oc1c(OC)c(OC)cc3c1[C@H](C2)N(C)CC3 | 3.83 | 8.51 | 9.38
14 | 1.39 | 4.3 | 6.26 | COc1cc(NS(=O)(=O)c2cccc3cccnc23)c2cc1Oc1ccc(cc1)C[C@H]1c3cc(c(OC)cc3CCN1C)Oc1c(OC)c(OC)cc3c1[C@H](C2)N(C)CC3 | 2.85 | 4.53 | 12.7
15 | 5.36 | 5.31 | 9.86 | CC[C@]1(O)C[C@H]2CN(CCc3c([nH]c4ccccc34)[C@@](C(=O)OC)(c3cc4c(cc3OC)N(C=O)[C@H]3[C@@](O)(C(=O)OC)[C@H](OC(C)=O)[C@]5(CC)C=CCN6CC[C@]43[C@@H]65)C2)C1 [VINCRISTINE] | 5.97 | 4.28 | –
16 | 7.26 | 5.19 | 5.33 | CCCCS(=O)(=O)Nc1cc(OC)c2cc1C[C@H]1c3c(cc(OC)c(OC)c3Oc3cc4c(cc3OC)CCN(C)[C@H]4Cc3ccc(cc3)O2)CCN1C | 6.77 | 6.35 | 22.5
17 | 3.57 | 4.63 | 7.42 | COc1cc(NS(=O)(=O)c2ccccc2Cl)c2cc1Oc1ccc(cc1)C[C@H]1c3cc(c(OC)cc3CCN1C)Oc1c(OC)c(OC)cc3c1[C@H](C2)N(C)CC3 | 3.48 | 4.09 | 7.91
18 | 3.07 | 4.44 | 7.48 | COc1cc(NS(=O)(=O)c2ccccc2)c2cc1Oc1ccc(cc1)C[C@H]1c3cc(c(OC)cc3CCN1C)Oc1c(OC)c(OC)cc3c1[C@H](C2)N(C)CC3 | 3.87 | 1.98 | 13.5
19 | 1.47 | 3.41 | 3.88 | COc1cc(NS(=O)(=O)c2cc(Cl)cc(Cl)c2)c2cc1Oc1ccc(cc1)C[C@H]1c3cc(c(OC)cc3CCN1C)Oc1c(OC)c(OC)cc3c1[C@H](C2)N(C)CC3 | 5.68 | 3.7 | 13.7
20 | 5.95 | 5.76 | 6.84 | COc1cc(NS(=O)(=O)c2ccc(Cl)nc2)c2cc1Oc1ccc(cc1)C[C@H]1c3cc(c(OC)cc3CCN1C)Oc1c(OC)c(OC)cc3c1[C@H](C2)N(C)CC3 | 6.01 | 7.93 | 19.5
21 | 3.22 | 3.99 | 4.56 | COc1cccc(S(=O)(=O)Nc2cc(OC)c3cc2C[C@H]2c4c(cc(OC)c(OC)c4Oc4cc5c(cc4OC)CCN(C)[C@H]5Cc4ccc(cc4)O3)CCN2C)c1 | 8.59 | 4.11 | 28.2
22 | 3.24 | 3.29 | 5.31 | COc1cc(NS(=O)(=O)c2c(C)cc(C)cc2C)c2cc1Oc1ccc(cc1)C[C@H]1c3cc(c(OC)cc3CCN1C)Oc1c(OC)c(OC)cc3c1[C@H](C2)N(C)CC3 | 4.81 | 4.16 | 21.2
23 | 3.61 | 3.81 | 6.55 | COc1cc(NS(=O)(=O)c2ccc(C(F)(F)F)cc2)c2cc1Oc1ccc(cc1)C[C@H]1c3cc(c(OC)cc3CCN1C)Oc1c(OC)c(OC)cc3c1[C@H](C2)N(C)CC3 | 2.87 | 4.43 | 8.11
24 | 3.19 | 4.86 | 5.25 | COc1cc(NS(=O)(=O)c2ccc(C(C)(C)C)cc2)c2cc1Oc1ccc(cc1)C[C@H]1c3cc(c(OC)cc3CCN1C)Oc1c(OC)c(OC)cc3c1[C@H](C2)N(C)CC3 | 9.58 | 4.07 | 26.2
25 | 2.67 | 2.97 | 4.81 | COc1cc(NS(=O)(=O)c2ccc(Cl)cc2)c2cc1Oc1ccc(cc1)C[C@H]1c3cc(c(OC)cc3CCN1C)Oc1c(OC)c(OC)cc3c1[C@H](C2)N(C)CC3 | 2.59 | 3.73 | 17.1

Row | SMILES | IC50 (K562) [µM] | IC50 (PC-3) [µM] | IC50 (MDA-MB-231) [µM] | IC50 (HEL) [µM] | IC50 [1] [µM] | IC50 (L02) [µM]
26 | COc1cc([N+](=O)[O-])c2cc1Oc1ccc(cc1)C[C@H]1c3cc(c(OC)cc3CCN1C)Oc1c(OC)c(OC)cc3c1[C@H](C2)N(C)CC3 | 9.05 | 6.81 | 11.3 | 7.36 | 12.1 | –
27 | COc1ccc2cc1Oc1ccc(cc1)C[C@H]1c3cc(c(OC)cc3CCN1C)Oc1c(OC)c(OC)cc3c1[C@H](C2)N(C)CC3 [FANCHININ] | 11.8 | 5.86 | 8.94 | 7.45 | 6.1 | 44.2
